Source: ChEMBL document CHEMBL3046169, “Synthesis and bioactivity study of 2-acylamino-substituted N'-benzylbenzohydrazide derivatives” (2012)

Tests used:
Format in all cases: functional
Tetranychus cinnabarinus = assay: Pesticidal activity against Tetranychus cinnabarinus (carmine spider mite) third- instar larvae grown on Phaseolus vulgaris leaves assessed as pest mortality at 600 mg/L measured 48 hr post compound exposure
Outline: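 More than 20 third-instar mite larvae on Phaseolus vulgaris leaves dipped 5 s in compound solutions (water with 0.05% Triton X-100), excess liquor removed. Larvae held at 25 ± 1 °C in illumination box; mortality read at 48 h. Primary screen at 600 mg L⁻¹, follow-up at 400, 200, 100, 50 and 25 mg L⁻¹ with LC50 calculated. Triplicate tests.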

Aphis gossypii = assay: Pesticidal activity against Aphis gossypii (cotton aphid) third-instar nymphae grown on tender Hibiscus syriacus leaves assessed as pest mortality at 600 mg/L measured 24 hr post compound exposure; conditions: in Hibiscus syriacus
Outline: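 Leaf-dip bioassay: over 30 healthy apterous third-instar nymphs on tender Hibiscus syriacus leaves dipped 5 s in compound diluted in distilled water with 0.05% Triton X-100, excess fluid removed. Held in illumination box at 25 ± 1 °C; mortality scored after 24 h. Tests in triplicate.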

Plutella xylostella = assay: Pesticidal activity against Plutella xylostella (diamondback moth) second-instar larvae grown on cruciferous vegetables leaves leaves as pest mortality at 600 mg/L measured 48 hr post compound exposure
Outline: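 Over 20 second-instar larvae on cruciferous vegetable leaves dipped 5 s in compound diluted in distilled water containing 0.05% Triton X-100, excess liquid removed. Kept in illumination box at 25 ± 1 °C; mortality recorded 48 h after treatment. Each test in triplicate.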

| Compound | mortality at 600 µg/mL (Tetranychus cinnabarinus) [%] | mortality at 600 µg/mL (Aphis gossypii) [%] | mortality at 600 µg/mL (Plutella xylostella) [%] |
| --- | --- | --- | --- |
| Cc1cc(Br)cc(C(=O)NNCc2ccc(Cl)cc2Cl)c1NC(=O)C(C)(C)C | 77 | 90.2 | 34 |
| Cc1cccc(C(=O)NNCc2ccc(Cl)nc2)c1NC(=O)CC(C)(C)C | 19.3 | 65.5 | 100 |
| Cc1cc(Br)cc(C(=O)NNCc2ccccc2)c1NC(=O)CC(C)(C)C | 78.1 | 96.6 | 22 |
| Cc1cc(Br)cc(C(=O)NNCc2ccccc2Cl)c1NC(=O)CC(C)(C)C | 11.6 | 88 | 76 |
| Cc1cc(Br)cc(C(=O)NNCc2cccc(C(F)(F)F)c2)c1NC(=O)C(C)(C)CCl | 72.7 | 78.6 | 52 |
| Cc1cccc(C(=O)NNCc2ccc(Cl)cc2Cl)c1NC(=O)C(C)(C)C | 52.9 | 89.4 | 50 |
| Cc1cc(Cl)cc(C(=O)NNCc2ccccc2)c1NC(=O)CC(C)(C)C | 70.1 | 70.4 | 94 |
| Cc1cc(Cl)cc(C(=O)NNCc2cccc(C(F)(F)F)c2)c1NC(=O)C(C)(C)CCl | 61.8 | 5.1 | 52 |
| Cc1cc(Cl)cc(C(=O)NNCc2ccc(F)cc2)c1NC(=O)C(C)(C)C | 73.8 | 41.5 | 88 |
| Cc1cc(Br)cc(C(=O)NNCc2ccccc2Cl)c1NC(=O)C(C)(C)C | 40.1 | 49.1 | 64 |
| Cc1cc(Cl)cc(C(=O)NNCc2cccc(C(F)(F)F)c2)c1NC(=O)C(C)(C)C | 8.6 | 68.3 | 40 |
| Cc1cccc(C(=O)NNCc2ccccc2Cl)c1NC(=O)C(C)(C)C | 5.9 | 92.2 | 64 |
| Cc1cccc(C(=O)NNCc2ccccc2)c1NC(=O)C(C)(C)C | 16.7 | 62.3 | 52 |
| Cc1cc(Cl)cc(C(=O)NNCc2ccccc2)c1NC(=O)C(C)(C)C | 92.5 | 52.4 | 34 |
| Cc1cc(Cl)cc(C(=O)NNCc2ccc(Cl)cc2Cl)c1NC(=O)CC(C)(C)C | 88.8 | 62 | 88 |
| Cc1cc(Cl)cc(C(=O)NNCc2ccc(Cl)nc2)c1NC(=O)C(C)(C)CCl | 47.1 | 30.6 | 16 |
| Cc1cc(Cl)cc(C(=O)NNCc2ccc(F)cc2)c1NC(=O)C(C)(C)CCl | 67 | 81.5 | 64 |
| Cc1cc(Br)cc(C(=O)NNCc2ccc(Cl)cc2Cl)c1NC(=O)C(C)(C)CCl | 82.5 | 3.8 | 70 |
| Cc1cc(Br)cc(C(=O)NNCc2ccccc2)c1NC(=O)C(C)(C)CCl | 20.3 | 84.6 | 52 |
| Cc1cccc(C(=O)NNCc2ccccc2)c1NC(=O)C(C)(C)CCl | 79.3 | 95.6 | 52 |
| Cc1cc(Br)cc(C(=O)NNCc2ccc(Cl)nc2)c1NC(=O)C(C)(C)C | 19.3 | 96.2 | 64 |
| Cc1cc(Cl)cc(C(=O)NNCc2ccc(Cl)cc2Cl)c1NC(=O)C(C)(C)CCl | 73.8 | 42.3 | – |
| Cc1cccc(C(=O)NNCc2ccccc2Cl)c1NC(=O)C(C)(C)CCl | 46.7 | 68.8 | 22 |
| CC(C)(C)C(=O)Nc1ccc(Cl)cc1C(=O)NNCc1ccc(F)cc1 | 73.8 | 91.3 | – |
